Experimental data reported in publication PMC6959540 (Nuclear medicine and biology, 2012).

How the values were obtained:
[1] = molecular target: T1, rTRPV1 (Rattus norvegicus, UniProt O35433); assay: ^45Ca^2+ uptake in CHO-rTRPV1 cells; type: cell-based
Summary of the method: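 CHO-rTRPV1 cells (Tet-Off) were induced for about 48 h without tetracycline. They were then exposed for 5 min at 37 °C to DMEM containing BSA (0.25 mg/mL), 45Ca2+ (37 kBq/mL) and increasing test compound. Agonism was referenced to 300 nM capsaicin, and antagonism was tested against 75 nM capsaicin. Cells were washed, lysed in RIPA buffer and scintillation-counted. Each point was the mean of four wells, fitted to the Hill equation.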

[2] = molecular target: T2, hTRPV1 (Homo sapiens, UniProt Q8NER1); conditions: read-out: IC50 reported for hTRPV1; cited from earlier work
[3] = molecular target: T1, rTRPV1; assay: [^3H]RTX competition binding on CHO cells transfected with rTRPV1; conditions: read-out: binding affinity (Kd), [^3H]RTX as radioligand
Summary of the method: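 A stable Tet-Off CHO line with rat TRPV1 was induced for 48 h in tetracycline-free medium, harvested and pelleted, and pellets were stored at −20 °C. Binding used [3H]RTX (100 pM) plus graded competitor in DPBS with Ca2+/Mg2+ and BSA (0.25 mg/mL), at 37 °C for 60 min. Nonspecific binding was set with 100 nM unlabelled RTX. Membranes were pelleted after glycoprotein addition and scintillation-counted. Parameters came from Hill equation fits.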

[4] = molecular target: T2, hTRPV1; assay: ^45Ca^2+ uptake in CHO-hTRPV1 cells; type: cell-based
Summary of the method: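 Tet-Off CHO-hTRPV1 cells at 50–70% confluency were induced 48 h without tetracycline. Assay medium was DMEM with BSA 0.25 mg/mL, 45Ca2+ 37 kBq/mL and increasing ligand concentrations. Antagonism wells also held capsaicin 75 nM; full-agonist reference was capsaicin 300 nM. After 5 min at 37 °C, cells were washed, lysed in RIPA buffer and scintillation-counted. Each point is the mean of four wells, fitted with the Hill equation.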

[5] = molecular target: T2, hTRPV1; assay: [^3H]RTX competition binding on CHO cells transfected with hTRPV1; conditions: read-out: binding affinity (Kd), [^3H]RTX as radioligand
Summary of the method: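 Stable Tet-Off CHO cells expressing human TRPV1 were induced 48 h in tetracycline-free medium, harvested and pelleted. Assay mix: DPBS with Ca2+/Mg2+, BSA 0.25 mg/mL, [3H]RTX 100 pM and varying competitor concentrations; 100 nM unlabelled RTX defined nonspecific binding. Incubation 60 min at 37 °C, ice-cooled, glycoprotein added, membranes pelleted by centrifugation. Pellets and supernatant were scintillation-counted and Ki fitted with the Hill equation.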

[6] = system: TRPV1 receptor; assay: Biodistribution in NMRI mice pretreated with BCTC or SB366791; type: in vivo; conditions: 60 min p.i.
Summary of the method: (§1)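 Male NMRI mice (32–43 g), either pretreated s.c. 1 h before tracer or TRPV1−/−. Tracer was diluted in saline (<10% ethanol) and ~9.25 MBq given via lateral tail vein under pentobarbital (60 mg/kg i.p.) or isoflurane (2% in O2). Mice were decapitated at 2, 10 or 60 min (n=4 per time point). Tissues and blood were weighed and gamma-counted, and trigeminal nerve-to-blood activity ratios calculated. Values are mean ± SEM.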

[7] = Brain radiometabolites in mice; type: in vivo; conditions: mouse brain
[8] = Plasma radiometabolites in mice; type: in vivo; conditions: mouse plasma
[9] = Distribution coefficient n-octanol/phosphate buffer pH 7.4; type: physicochemical; conditions: 1-octanol / 0.025 M phosphate buffer pH 7.4
Summary of the method: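 HPLC-purified radiotracer (~37 MBq/mL in saline) was added to equal volumes of n-octanol and 0.025 M sodium phosphate buffer pH 7.4 (n=8). Tubes were vortexed for 1 min at room temperature and centrifuged at 3000 rpm for 10 min. Phase aliquots were weighed and gamma-counted. D was calculated as cpm/mL octanol over cpm/mL buffer, with volumes derived from mass and phase density.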

[10] = Biodistribution in control NMRI mice; type: in vivo; conditions: for % ID / % ID/g: control mice i.v.
Summary of the method: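 Male NMRI mice (32–43 g) under pentobarbital (60 mg/kg i.p.) or isoflurane (2% in oxygen) received about 9.25 MBq of radiotracer in saline via a lateral tail vein. They were decapitated at 2, 10 or 60 min p.i. (n=4 per time point). Organs and blood were dissected, weighed and gamma-counted. %ID was organ cpm over total recovered cpm. Blood mass was taken as 7% of body mass.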

[11] = system: TRPV1 receptor; assay: Biodistribution in TRPV1^-/- mice; type: in vivo; conditions: 60 min p.i.
Summary of the method: as §1

[12] = read-out: antagonist activity (Ki), capsaicin 75 nM
[13] = control mice, pentobarbital, i.v.

T1 sequence (O35433 whole entry): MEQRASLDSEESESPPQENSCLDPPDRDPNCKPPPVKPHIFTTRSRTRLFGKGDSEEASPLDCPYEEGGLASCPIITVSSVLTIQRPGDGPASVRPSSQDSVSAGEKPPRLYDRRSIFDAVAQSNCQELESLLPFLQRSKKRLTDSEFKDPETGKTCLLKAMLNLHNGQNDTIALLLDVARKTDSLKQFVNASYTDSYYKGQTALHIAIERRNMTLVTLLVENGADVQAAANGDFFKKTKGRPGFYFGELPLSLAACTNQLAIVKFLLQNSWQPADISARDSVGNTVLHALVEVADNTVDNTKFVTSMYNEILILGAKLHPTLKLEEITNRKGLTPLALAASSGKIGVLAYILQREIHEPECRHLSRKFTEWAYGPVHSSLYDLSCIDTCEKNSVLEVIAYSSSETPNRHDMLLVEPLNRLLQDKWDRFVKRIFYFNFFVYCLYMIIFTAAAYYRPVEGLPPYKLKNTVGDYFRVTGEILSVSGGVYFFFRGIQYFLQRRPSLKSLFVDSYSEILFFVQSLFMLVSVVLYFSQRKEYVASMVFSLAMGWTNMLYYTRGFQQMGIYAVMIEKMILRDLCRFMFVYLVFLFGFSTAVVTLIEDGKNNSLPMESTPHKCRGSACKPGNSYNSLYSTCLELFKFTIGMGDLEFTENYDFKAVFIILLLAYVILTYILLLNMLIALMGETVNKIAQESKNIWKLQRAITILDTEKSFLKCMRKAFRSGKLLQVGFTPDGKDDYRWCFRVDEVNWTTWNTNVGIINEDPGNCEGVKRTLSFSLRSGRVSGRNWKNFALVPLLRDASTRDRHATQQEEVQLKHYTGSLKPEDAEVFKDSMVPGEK
T2 sequence (Q8NER1 whole entry): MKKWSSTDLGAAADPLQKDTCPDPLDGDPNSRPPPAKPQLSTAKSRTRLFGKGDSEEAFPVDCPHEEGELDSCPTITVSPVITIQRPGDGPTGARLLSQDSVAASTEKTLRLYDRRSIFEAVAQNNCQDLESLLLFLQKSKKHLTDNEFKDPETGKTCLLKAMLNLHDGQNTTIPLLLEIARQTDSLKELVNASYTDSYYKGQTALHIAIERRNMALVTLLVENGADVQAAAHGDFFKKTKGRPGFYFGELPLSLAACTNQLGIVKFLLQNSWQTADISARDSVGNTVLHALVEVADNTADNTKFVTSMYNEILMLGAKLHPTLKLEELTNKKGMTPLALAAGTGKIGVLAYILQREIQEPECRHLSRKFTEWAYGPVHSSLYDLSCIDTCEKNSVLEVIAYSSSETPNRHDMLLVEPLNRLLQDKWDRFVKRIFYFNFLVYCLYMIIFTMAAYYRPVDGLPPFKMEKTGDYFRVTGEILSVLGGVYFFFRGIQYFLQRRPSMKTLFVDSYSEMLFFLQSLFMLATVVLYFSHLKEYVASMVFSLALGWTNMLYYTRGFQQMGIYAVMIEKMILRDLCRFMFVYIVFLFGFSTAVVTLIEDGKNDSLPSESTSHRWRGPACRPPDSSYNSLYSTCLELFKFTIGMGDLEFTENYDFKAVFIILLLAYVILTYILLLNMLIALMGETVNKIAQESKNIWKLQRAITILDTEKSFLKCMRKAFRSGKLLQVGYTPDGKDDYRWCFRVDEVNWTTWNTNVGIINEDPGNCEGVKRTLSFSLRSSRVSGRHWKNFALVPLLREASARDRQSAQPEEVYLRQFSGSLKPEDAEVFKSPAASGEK

For `COc1cccc(NC(=O)/C=C/c2ccc(Cl)cc2)c1` [SB366791, N-(3-methoxyphenyl)-4-chlorocinnamide], the agonist effects ([1]; agonism assay) is given as “No agonist effects were observed”, the Ki [1, 12] is given as 334 ± 17 nM and the IC50 [2] is given as 5.7 nM. The Kd [3] was 780 ± 140 nM, the agonist effects ([4]; agonism assay) was “No agonist effects were observed” and the Ki [4, 12] was 197 ± 17 nM. It also gave a Kd [5] of 280 ± 56 nM.

In the case of `[11CH3]Oc1cccc(NC(=O)/C=C/c2ccc(Cl)cc2)c1` [[^11C]SB366791], the “trigeminal nerve-to-blood activity ratio” value ([6]; mice pretreated with BCTC 10 mg/kg s.c. 1 h before tracer) is reported as 1.0, the “trigeminal nerve-to-blood activity ratio” value ([6]; mice pretreated with SB366791 10 mg/kg s.c. 1 h before tracer) is reported as 1.3 and the “intact tracer in brain, of total recovered radioactivity” value ([7]; 2 min after injection) is reported as 85.6%±3.7. For the same molecule, the “intact tracer in brain, of total recovered radioactivity” value ([7]; 10 min after injection) was 67.2%±0.7, the “intact tracer in plasma, of recovered radioactivity” value ([8]; 2 min after i.v. injection) was 52.0±3.0% and the radiometabolites in plasma ([8]; 2 min p.i.) was 48.0%±3.0. The radiometabolites in plasma ([8]; 10 min p.i.) was 82.4%±1.9, the “log D” value [9] was 3.5±0.1 and the “% ID” value ([10]; Bladder+urine, 2 min p.i.) was 0.2±0.1 % ID. The “% ID” value ([10]; Bladder+urine, 10 min p.i.) was 8.0±2.5 % ID, the “% ID” value ([10]; Bladder+urine, 60 min p.i.) was 25.9±12.0 % ID and the “% ID” value ([10]; Blood, 2 min p.i.) was 9.9±1.0 % ID. For the same molecule, the “% ID/g” value ([10]; Blood, 2 min p.i.) was 3.6±0.4 % ID/g, the “% ID” value ([10]; Blood, 10 min p.i.) was 6.9±0.5 % ID and the “% ID/g” value ([10]; Blood, 10 min p.i.) was 2.6±0.2 % ID/g. The “% ID” value ([10]; Blood, 60 min p.i.) was 2.3±0.2 % ID, the “% ID/g” value ([10]; Blood, 60 min p.i.) was 0.8±0.1 % ID/g and the “% ID/g” value ([10]; Bone, 2 min p.i.) was 1.5±0.2 % ID/g. For the same molecule, the “% ID/g” value ([10]; Bone, 10 min p.i.) was 1.2±0.4 % ID/g, the “% ID/g” value ([10]; Bone, 60 min p.i.) was 0.9±0.2 % ID/g and the “% ID” value ([10]; Carcass, 2 min p.i.) was 44.5±3.6 % ID. For the same molecule, the “% ID” value ([10]; Carcass, 10 min p.i.) was 48.6±2.2 % ID, the “% ID” value ([10]; Carcass, 60 min p.i.) was 19.3±3.3 % ID and the “% ID” value ([10]; Cerebellum, 2 min p.i.) was 0.4±0.1 % ID. The “% ID/g” value ([10]; Cerebellum, 2 min p.i.) was 3.9±0.4 % ID/g, the “% ID” value ([10]; Cerebellum, 10 min p.i.) was 0.1±0.0 % ID and the “% ID/g” value ([10]; Cerebellum, 10 min p.i.) was 1.1±0.1 % ID/g. For the same molecule, the “% ID” value ([10]; Cerebellum, 60 min p.i.) was 0.0±0.0 % ID, the “% ID/g” value ([10]; Cerebellum, 60 min p.i.) was 0.3±0.1 % ID/g and the “% ID” value ([10]; Cerebrum, 2 min p.i.) was 1.2±0.2 % ID. For the same molecule, the “% ID/g” value ([10]; Cerebrum, 2 min p.i.) was 3.7±0.5 % ID/g, the “% ID” value ([10]; Cerebrum, 10 min p.i.) was 0.4±0.0 % ID and the “% ID/g” value ([10]; Cerebrum, 10 min p.i.) was 1.2±0.1 % ID/g. For the same molecule, the “% ID” value ([10]; Cerebrum, 60 min p.i.) was 0.1±0.0 % ID, the “% ID/g” value ([10]; Cerebrum, 60 min p.i.) was 0.3±0.0 % ID/g and the “% ID” value ([10]; Heart, 2 min p.i.) was 0.9±0.1 % ID. The “% ID/g” value ([10]; Heart, 2 min p.i.) was 5.0±1.0 % ID/g, the “% ID” value ([10]; Heart, 10 min p.i.) was 0.3±0.1 % ID and the “% ID/g” value ([10]; Heart, 10 min p.i.) was 1.8±0.2 % ID/g. For the same molecule, the “% ID” value ([10]; Heart, 60 min p.i.) was 0.1±0.0 % ID, the “% ID/g” value ([10]; Heart, 60 min p.i.) was 0.6±0.0 % ID/g and the “% ID” value ([10]; Intestines, 2 min p.i.) was 8.9±0.6 % ID. The “% ID” value ([10]; Intestines, 10 min p.i.) was 13.0±1.5 % ID, the “% ID” value ([10]; Intestines, 60 min p.i.) was 33.8±6.2 % ID and the “% ID” value ([10]; Kidneys, 2 min p.i.) was 4.5±0.2 % ID. The “% ID/g” value ([10]; Kidneys, 2 min p.i.) was 7.1±0.8 % ID/g, the “% ID” value ([10]; Kidneys, 10 min p.i.) was 5.0±1.0 % ID and the “% ID/g” value ([10]; Kidneys, 10 min p.i.) was 7.9±1.2 % ID/g. The “% ID” value ([10]; Kidneys, 60 min p.i.) was 1.9±0.4 % ID, the “% ID/g” value ([10]; Kidneys, 60 min p.i.) was 2.8±0.5 % ID/g and the “% ID” value ([10]; Liver, 2 min p.i.) was 28.6±2.5 % ID. For the same molecule, the “% ID/g” value ([10]; Liver, 2 min p.i.) was 14.2±2.5 % ID/g, the “% ID” value ([10]; Liver, 10 min p.i.) was 16.1±1.6 % ID and the “% ID/g” value ([10]; Liver, 10 min p.i.) was 8.7±1.0 % ID/g. For the same molecule, the “% ID” value ([10]; Liver, 60 min p.i.) was 8.9±3.2 % ID, the “% ID/g” value ([10]; Liver, 60 min p.i.) was 4.6±2.1 % ID/g and the “% ID” value ([10]; Lungs, 2 min p.i.) was 1.5±0.4 % ID. For the same molecule, the “% ID/g” value ([10]; Lungs, 2 min p.i.) was 4.5±0.3 % ID/g, the “% ID” value ([10]; Lungs, 10 min p.i.) was 0.9±0.2 % ID and the “% ID/g” value ([10]; Lungs, 10 min p.i.) was 2.7±0.1 % ID/g. For the same molecule, the “% ID” value ([10]; Lungs, 60 min p.i.) was 0.5±0.2 % ID, the “% ID/g” value ([10]; Lungs, 60 min p.i.) was 1.6±1.0 % ID/g and the “% ID/g” value ([10]; Muscle, 2 min p.i.) was 1.2±0.3 % ID/g. The “% ID/g” value ([10]; Muscle, 10 min p.i.) was 1.3±0.2 % ID/g, the “% ID/g” value ([10]; Muscle, 60 min p.i.) was 0.4±0.1 % ID/g and the “% ID” value ([10]; Pancreas, 2 min p.i.) was 1.1±0.1 % ID. The “% ID/g” value ([10]; Pancreas, 2 min p.i.) was 5.4±0.9 % ID/g, the “% ID” value ([10]; Pancreas, 10 min p.i.) was 0.6±0.1 % ID and the “% ID/g” value ([10]; Pancreas, 10 min p.i.) was 2.7±0.2 % ID/g. The “% ID” value ([10]; Pancreas, 60 min p.i.) was 0.5±0.2 % ID, the “% ID/g” value ([10]; Pancreas, 60 min p.i.) was 2.0±0.5 % ID/g and the “% ID/g” value ([10]; Skin, 2 min p.i.) was 1.3±0.1 % ID/g. For the same molecule, the “% ID/g” value ([10]; Skin, 10 min p.i.) was 2.4±0.3 % ID/g, the “% ID/g” value ([10]; Skin, 60 min p.i.) was 1.1±0.3 % ID/g and the “% ID” value ([10]; Spleen, 2 min p.i.) was 0.6±0.2 % ID. For the same molecule, the “% ID/g” value ([10]; Spleen, 2 min p.i.) was 4.0±0.8 % ID/g, the “% ID” value ([10]; Spleen, 10 min p.i.) was 0.2±0.0 % ID and the “% ID/g” value ([10]; Spleen, 10 min p.i.) was 2.0±0.2 % ID/g. For the same molecule, the “% ID” value ([10]; Spleen, 60 min p.i.) was 0.2±0.0 % ID, the “% ID/g” value ([10]; Spleen, 60 min p.i.) was 1.4±0.3 % ID/g and the “% ID” value ([10]; Stomach, 2 min p.i.) was 1.4±0.2 % ID. For the same molecule, the “% ID” value ([10]; Stomach, 10 min p.i.) was 2.0±0.7 % ID, the “% ID” value ([10]; Stomach, 60 min p.i.) was 1.8±0.7 % ID and the “% ID” value ([10]; Trigeminal nerve, 2 min p.i.) was 0.02±0.00 % ID. For the same molecule, the “% ID/g” value ([10]; Trigeminal nerve, 2 min p.i.) was 4.2±0.4 % ID/g, the “% ID” value ([10]; Trigeminal nerve, 10 min p.i.) was 0.01±0.00 % ID and the “% ID/g” value ([10]; Trigeminal nerve, 10 min p.i.) was 3.4±0.2 % ID/g. For the same molecule, the “% ID” value ([10]; Trigeminal nerve, 60 min p.i.) was 0.01±0.00 % ID, the “% ID/g” value ([10]; Trigeminal nerve, 60 min p.i.) was 2.9±0.7 % ID/g and the total brain uptake ([10]; control mice, 2 min after injection) was 1.6 % ID. The total brain uptake ([10]; control mice, 60 min p.i.) was 0.1 % ID, the “SUV in trigeminal nerve, isoflurane versus pentobarbital anaesthesia” value ([10]; control mice, isoflurane 2% in oxygen compared with pentobarbital 60 mg/kg i.p.) was “remarkable lower” and the “blood 2 min/60 min ratio” value [10, 13] was 4.3. The “trigeminal nerve 2 min/60 min ratio” value [10, 13] was 1.5 and the “trigeminal nerve-to-blood activity ratio” value [11] was 0.8.
